ChEMBL document CHEMBL1132562, “Ajoene is an inhibitor and subversive substrate of human glutathione reductase and Trypanosoma cruzi trypanothione reductase: crystallographic, kinetic, and spectroscopic studies” (J Med Chem, 1999)

What was measured:
[1] = substrate: C=CCSSSCC=C; assay: (§1) Km value determined against human Glutathione reductase (GR) by oxidation of NADPH
Procedure, shortened: (§2)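 Recombinant human glutathione reductase in GR assay buffer (phosphate, 200 mM KCl, 1 mM EDTA, pH 6.9) at 25 °C with 150 μM NADPH and ajoene or DATS as substrate. NADPH consumption read at 340 nm. Where GSH is present, it is added to the mixture. Controls held NADPH and enzyme only (intrinsic oxidase activity).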

[2] = substrate: C=CCSS/C=C/C[S+]([O-])CC=C; assay: as §1; procedure, shortened: as §2
[3] = substrate: C=CCSS/C=C\C[S+]([O-])CC=C; assay: as §1; procedure, shortened: as §2
[4] = substrate: C=CCSS/C=C/C[S+]([O-])CC=C; assay: (§3) Km value determined against Trypanothione reductase (TR); conditions: Trypanosoma cruzi
Procedure, shortened: (§4)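 T. cruzi trypanothione reductase, recombinant, with NADPH and ajoene as substrate in TR assay buffer (40 mM Hepes, 1 mM EDTA, pH 7.5) at 25 °C. NADPH oxidation followed as absorbance decrease at 340 nm. Controls held only NADPH and enzyme, giving the intrinsic oxidase activity.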

[5] = substrate: C=CCSS/C=C\C[S+]([O-])CC=C; assay: as §3; conditions: Trypanosoma cruzi; procedure, shortened: as §4
[6] = substrate: C=CCSS/C=C\C[S+]([O-])CC=C; assay: Km value determined against Trypanothione reductase (TR) by oxidation of NADPH; conditions: Trypanosoma cruzi
[7] = substrate: C=CCSS/C=C/C[S+]([O-])CC=C; assay: Kcat value determined against Trypanothione reductase (TR) by oxidation of NADPH; conditions: Trypanosoma cruzi; procedure, shortened: as §4

B1: Glutathione reductase, mitochondrial (Homo sapiens), P00390 (protein)
chain: MALLPRALSAGAGPSWRRAARAFRGFLLLLPEPAALTRALSRAMACRQEPQPQGPPPAAGAVASYDYLVIGGGSGGLASARRAAELGARAAVVESHKLGGTCVNVGCVPKKVMWNTAVHSEFMHDHADYGFPSCEGKFNWRVIKEKRDAYVSRLNAIYQNNLTKSHIEIIRGHAAFTSDPKPTIEVSGKKYTAPHILIATGGMPSTPHESQIPGASLGITSDGFFQLEELPGRSVIVGAGYIAVEMAGILSALGSKTSLMIRHDKVLRSFDSMISTNCTEELENAGVEVLKFSQVKEVKKTLSGLEVSMVTAVPGRLPVMTMIPDVDCLLWAIGRVPNTKDLSLNKLGIQTDDKGHIIVDEFQNTNVKGIYAVGDVCGKALLTPVAIAAGRKLAHRLFEYKEDSKLDYNNIPTVVFSHPPIGTVGLTEDEAIHKYGIENVKTYSTSFTPMYHAVTKRKTKCVMKMVCANKEEKVVGIHMQGLGCDEMLQGFAVAVKMGATKADFDNTVAIHPTSSEELVTLR
Km [1]: 160 µM
Km [2]: 800 µM
Km [3]: 380 µM

B2: Trypanothione reductase (Trypanosoma cruzi), P28593 (protein)
chain: MMSKIFDLVVIGAGSGGLEAAWNAATLYKKRVAVIDVQMVHGPPFFSALGGTCVNVGCVPKKLMVTGAQYMEHLRESAGFGWEFDRTTLRAEWKKLIAVKDEAVLNINKSYEEMFRDTEGLEFFLGWGSLESKNVVNVRESADPASAVKERLETENILLASGSWPHMPNIPGIEHCISSNEAFYLPEPPRRVLTVGGGFISVEFAGIFNAYKPKDGQVTLCYRGEMILRGFDHTLREELTKQLTANGIQILTKENPAKVELNADGSKSVTFESGKKMDFDLVMMAIGRSPRTKDLQLQNAGVMIKNGGVQVDEYSRTNVSNIYAIGDVTNRVMLTPVAINEAAALVDTVFGTNPRKTDHTRVASAVFSIPPIGTCGLIEEVASKRYEVVAVYLSSFTPLMHNISGSKYKTFVAKIITNHSDGTVLGVHLLGDNAPEIIQGVGICLKLNAKISDFYNTIGVHPTSAEELCSMRTPSYYYVKGEKMEKPSEASL
Km [4]: > 2000 µM
Km [5]: ≥ 2000 µM
Km [6]: > 2000 µM
Km [7]: > 2000 µM
